In ChEMBL document CHEMBL1124424, “Effects of steroid D-ring modification on suicide inactivation and competitive inhibition of aromatase by analogues of androsta-1,4-diene-3,17-dione” (J Med Chem, 1989):

Assays:
[1] = target: T1, Aromatase (Homo sapiens, UniProt P11511); experiment: Ratio of Ki to Km for human placental cytochrome P450 19A1
T1 sequence (P11511 whole entry): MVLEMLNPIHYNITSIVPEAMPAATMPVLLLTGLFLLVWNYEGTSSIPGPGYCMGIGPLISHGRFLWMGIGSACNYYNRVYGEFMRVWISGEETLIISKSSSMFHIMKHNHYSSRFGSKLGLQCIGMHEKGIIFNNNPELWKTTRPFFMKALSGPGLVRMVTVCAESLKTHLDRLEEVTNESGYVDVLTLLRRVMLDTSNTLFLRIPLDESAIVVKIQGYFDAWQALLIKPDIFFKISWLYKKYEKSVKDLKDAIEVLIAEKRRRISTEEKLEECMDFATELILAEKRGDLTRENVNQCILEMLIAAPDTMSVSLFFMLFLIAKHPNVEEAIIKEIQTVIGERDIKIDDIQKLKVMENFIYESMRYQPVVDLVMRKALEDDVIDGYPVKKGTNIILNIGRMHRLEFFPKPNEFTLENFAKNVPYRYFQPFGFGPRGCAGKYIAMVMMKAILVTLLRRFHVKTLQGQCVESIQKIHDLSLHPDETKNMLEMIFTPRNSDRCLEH
Procedure, shortened: (§1)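 Human placental microsomes (stored at -70 °C) in incubation buffer containing 4% by weight propylene glycol. Aromatase assays ran 1–5 min with five androstenedione concentrations (0.05–1.0 μM) and varied inhibitor concentrations. Ki is the average of two determinations at each of two inhibitor concentrations, with average deviation. Androstenedione Km was determined in each experiment, and the Ki/Km ratio was calculated.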

[2] = target: T1, Aromatase; experiment: Competitive inhibition of binding to human placental aromatase Cytochrome P450 19A1
[3] = target: T1, Aromatase; experiment: Inactivation rate (Ki) of human placental Cytochrome P450 19A1
Procedure, shortened: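 Inhibitor at four concentrations, in duplicate, was preincubated for various times with human placental microsomes and NADPH in buffer with 4% propylene glycol. Tritiated androstenedione was then added and residual aromatase activity assayed over 5 min. Loss was corrected against inhibitor-free controls, and first-order slopes gave k_app. Apparent Ki and k_inact came from a reciprocal k_app vs reciprocal concentration plot, with limiting t1/2 = ln2/k_inact.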

[4] = target: T1, Aromatase; experiment: Competitive inhibition of binding to human placental Cytochrome P450 19A1; procedure, shortened: as §1
[5] = Limiting t1/2 is the half life of aromatase inactivation in the presence of saturating concentrations of inhibitor
Procedure, shortened: (§2)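 Human placental microsomes (stored -70 °C; protein 8.9–16.4 mg/mL, specific activity 34–101 pmol min⁻¹ (mg protein)⁻¹) preincubated with NADPH and four inhibitor concentrations for various times, in buffer with 4% propylene glycol. Tritiated androstenedione then added and remaining aromatase activity assayed 5 min. Duplicates averaged. Activity corrected against inhibitor-free controls. Apparent Ki and kinact from double-reciprocal plot of kapp vs inhibitor concentration. Limiting t1/2 = ln2/kinact.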

[6] = target: T1, Aromatase; experiment: Inactivation rate (Ki) for human placental aromatase Cytochrome P450 19A1
[7] = target: T1, Aromatase; experiment: Inactivation rate (Ki) for human placental Cytochrome P450 19A1; procedure, shortened: as §2

| Structure (SMILES) | Ratio [1] | Ki [2] | Limiting t1/2 [5] | also measured |
| --- | --- | --- | --- | --- |
| CCC(=O)C1(C)CCC2C(CCC3=CC(=O)C=CC32C)C1 (stereo not drawn) | 1833 | 97 µM | – | – |
| CC(=O)C1(C)CCC2C(CCC3=CC(=O)C=CC32C)C1 (stereo not drawn) | 670 | 45 µM | – | – |
| CC(=O)OCC1(C)CCC2C(CCC3=CC(=O)C=CC32C)C1 (stereo not drawn) | 273 | 13 µM | – | – |
| CC1(C=O)CCC2C(CCC3=CC(=O)C=CC32C)C1 (stereo not drawn) | – | – | – | Ki [3]: 3.98 µM |
| CC1(C(=O)O)CCC2C(CCC3=CC(=O)C=CC32C)C1 (stereo not drawn) | 18651 | 893 µM | – | – |
| CC1C2CCC3=CC(=O)C=CC3(C)C2CCC1(C)C(=O)O (stereo not drawn) | 23234 | – | – | Ki [4]: 1200 µM |
| C[C@]12C=CC(=O)C=C1CC[C@@H]1[C@@H]2CC[C@]2(C)C(=O)OC[C@@H]12 | – | 0.41 µM | 6.2 min | Ki [6]: 0.39 µM |
| COC(=O)C1(C)CCC2C(CCC3=CC(=O)C=CC32C)C1 (stereo not drawn) | 1898 | – | – | Ki [4]: 130 µM |
| CC1(CO)CCC2C(CCC3=CC(=O)C=CC32C)C1 (stereo not drawn) | – | – | – | Ki [3]: 8.56 µM |
| CC12CCCC1C1CCC3=CC(=O)C=CC3(C)C1CC2 (stereo not drawn) | 8.8 | 0.69 µM | 15.2 min | Ki [7]: 1.1 µM |
| COC(=O)C1(C)CCC2C(CCC3=CC(=O)C=CC32C)C1C (stereo not drawn) | 2600 | 103 µM | – | – |
| C[C@]12C=CC(=O)C=C1CC[C@@H]1[C@@H]2CC[C@]2(C)C(=O)CC[C@@H]12 [ANDROSTENEDONE] | – | – | 12.6 min | – |
| C[C@]12CCC(=O)C[C@@H]1CC[C@@H]1[C@@H]2CC[C@]2(C)[C@@H](O)CC[C@@H]12 [STANOLONE] | 10.6 | – | 12.9 min | Ki [7]: 1.55 µM; Ki [4]: 0.22 µM |
